# HTRA1 inhibitor: blocks human HTRA1 serine peptidase. Q92743. recombinant HTRA1, FP-rhodamine activity-based probe, fluorescence polarization. inhibition, % at 5.96 µM. hit rate 0.5% among 340,000; in the data active = inhibition above about 36%
# TCR CD3 inh: human TCR-CD3 binding inhibition; inhibition, % at 9.4 µM; hit rate 0.37% among 360,000; TAMRA-labeled TCR probe fluorescence, biochemical; AID 651800; in the data active = inhibition above about 19%;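 also: recombinant mutant TCR 2C K166C tagged with TAMRA read by polarization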
# ABHD4 inh: inhibits mouse alpha/beta hydrolase domain 4; purified mABHD4, FP-Rh probe fluorescence polarization; inhibition, % at 8.92 µM; hit rate 0.54% among 370,000; AID 720543;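 active = inhibition exceeding the mean over every tested compound plus 3 SD, cut at about 30% in these data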
#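 Material: mouse ABHD4 enzyme, wild type; Benchmarks: S159A mutant high control, sample median low control; Buffer or medium: HEPES pH 7.0, NaCl, Pluronic buffer; Signal: fluorescence polarization; Read-out: percent inhibition of probe binding, normalized to plate controls; Timing: pre-incubation 45 min, probe exposure 60 min, at 25 °C; Dosing: 8.92 µM, single dose.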
# PRMT1 FP inh: inhibitors of human PRMT1 | hit rate 1.3% among 370,000 | Q99873 | recombinant PRMT1, activity-based probe fluorescence polarization | inhibition, % at 2.79 µM;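 active = inhibition above about 21% made by adding two undisclosed values, limit read from the data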
# Target sequence (Q99873 whole entry, looked up): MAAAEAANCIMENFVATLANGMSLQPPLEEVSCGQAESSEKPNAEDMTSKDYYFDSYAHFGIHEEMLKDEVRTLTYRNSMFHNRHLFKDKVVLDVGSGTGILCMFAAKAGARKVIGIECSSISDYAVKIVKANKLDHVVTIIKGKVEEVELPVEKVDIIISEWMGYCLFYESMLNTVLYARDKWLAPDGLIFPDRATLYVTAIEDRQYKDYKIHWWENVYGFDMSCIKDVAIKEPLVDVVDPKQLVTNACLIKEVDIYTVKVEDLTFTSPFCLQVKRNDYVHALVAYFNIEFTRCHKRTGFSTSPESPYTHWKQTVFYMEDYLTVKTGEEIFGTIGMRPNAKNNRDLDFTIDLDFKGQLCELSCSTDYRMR
# SIAE inh: inhibitors of human sialic acid acetylesterase SIAE | Q9HAT2 | SIAE FP-Rh probe binding, fluorescence polarization | inhibition, % at 9.66 µM | hit rate 0.69% among 370,000 | AID 1053197;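 active = inhibition above a cutoff: mean of compounds within the control limits plus 3 SD of those, cut at about 17% in these data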
# ATG4B inh: inhibitors of human ATG4B cysteine protease; Q9Y4P1; ATG4B cleavage of LC3-PLA2, NBD-HPC fluorescence, 1 h; inhibition, % at 8.33 µM; hit rate 0.51% among 340,000; in the data active = inhibition above about 40%
# Numbers stand for hits; . = inactive; / = no result shown. Rows were chosen to be rich in hits. Some 2.9% of all compounds tested hit in one or more screens of this group.
SMILES,HTRA1 inhibitor,TCR CD3 inh,ABHD4 inh,PRMT1 FP inh,SIAE inh,ATG4B inh
Cn1ccnc1SCC(=O)Nc1sccc1C#N,.,.,.,22,.,.
CC1CCCC(C(=O)O)N1C(=O)CCS (centres undefined),.,.,.,24.7,.,.
CC1=CCC2C(=O)N(c3cccc(C(=O)N(C)C4CCCCC4)c3)C(=O)C2C1 (centres undefined),.,.,.,.,.,.
COC(=O)C(CC(=O)c1ccc(Br)cc1)n1cccn1 (centres undefined),.,.,.,22.3,.,.
COc1ccc(CNC(=O)c2cc(-c3ccccc3)c(N3CCOCC3)s2)cc1OC,/,/,.,.,.,/
CCOC(=O)c1c(NC(=S)NC)sc2c1CC(C)(C)SC2,.,.,.,24,.,.
Fc1ccc2[nH]c3c(N4CCc5ccccc5C4)ncnc3c2c1,/,.,.,.,.,.
Fc1ccc(-c2ccnc(=S)[nH]2)cc1,.,.,.,23,.,.
Cc1[nH]c2ccccc2c1C(C#N)(C#N)C1C(=O)c2ccccc2C1=O,.,.,39,.,.,.
Cc1cc(=O)oc2c3c(ccc12)OC/C3=N/N,.,22,.,.,.,.
COc1ccc(S(=O)(=O)N2CCCCCC2)c2ccccc12,/,/,.,.,.,/
CCCCCCCCCCOC(=O)Cn1c(COc2ccc(OC)cc2)[n+](C)c2ccccc21,.,/,/,/,/,.
Fc1ccc(NC(=S)N2CCN(c3cccc(C(F)(F)F)c3)CC2)cc1,.,.,.,.,.,.
O=C(N/N=C/c1cc(Cl)cc(Cl)c1O)c1ccncc1,.,.,.,23.6,.,.
COC(=O)[C@H](Cc1ccccc1)NP(=O)(OC)[C@@H](C)NC(=O)OCc1ccccc1 (some centres undefined),/,/,.,.,.,/
Cc1ccc(S(=O)(=O)N(C)[C@H]2C[C@H]3c4cc(-c5ccccc5C)ccc4CCN3C[C@H]2[C@H](C)O)cc1,/,/,.,.,.,/
O=C(O)CSc1c2ccccc2cc2ccccc12,.,.,.,31,.,.
COCCNC(=O)C[C@H]1CC[C@H]2[C@@H](COc3ccc(NS(=O)(=O)c4ccc(Cl)cc4)cc3C(=O)N2C)O1,/,/,.,.,.,/
O=c1[nH]c(Sc2ccc([N+](=O)[O-])cc2[N+](=O)[O-])nc2ccccc12,.,.,.,23,.,.
O=C(OCc1cn(Cc2cc(F)cc(F)c2)nn1)N1CCOCC1,/,/,.,.,.,/
O=C(C[C@H]1C[C@H](C(=O)N2CCOCC2)[C@@]2(CCC3CCCC3)c3[nH]c4cc(-c5ccco5)ccc4c3CCN2C1=O)NCc1ccco1,.,.,.,21.7,.,.
COc1ccccc1NC(=S)OCCN1CCCC12CCC(c1ccccc1)CC2 (centres undefined),/,/,.,22,.,/
CCn1c(=S)[nH]c2scc(-c3cccs3)c2c1=O,.,.,.,23,.,.
O=C(Nc1ccccc1)/C(=C\c1ccccc1)NC(=O)c1ccco1,/,.,.,.,.,.
CC(=O)Oc1cc(O)c2c(=O)c(OC(C)=O)c(-c3ccc(OC(C)=O)c(OC(C)=O)c3)oc2c1,50,/,/,/,/,.
SMILES,HTRA1 inhibitor,TCR CD3 inh,ABHD4 inh,PRMT1 FP inh,SIAE inh,ATG4B inh
O=C(C1CCN(S(=O)(=O)c2ccc(Br)s2)CC1)N1CCc2ccccc21,.,/,/,/,/,41.2
Cn1c(=S)c2[nH]c(SCCN3CCCC3)nc2n(C)c1=O,.,.,.,.,.,.
CCOC(=O)CC[C@@H]1CC[C@]2(CCCN(C(=O)c3ccco3)C2)O1,/,/,.,.,.,/
COc1ccc(N2CCCN(CC(=O)Nc3ccc(Cl)c(Cl)c3)CC2)cc1,/,/,.,.,.,/
Nc1nnc(CC(=O)N/N=C/c2cc([N+](=O)[O-])cc(Br)c2O)s1,.,34,39,.,.,.
C[C@@H]1C[C@@H]2O[C@H]2CCCCC(=O)Cc2cc(O)cc(O)c2C(=O)O1,/,/,.,.,.,/
COc1ccc2[nH]c3c(N4CCN(Cc5ccc6c(c5)OCO6)CC4)ncnc3c2c1,.,.,.,.,.,.
COc1ccc(O)c(/C=C2/SC(=S)N(Cc3ccccc3)C2=O)c1,.,.,.,22.5,.,.
Cc1ccc(C(=O)O)cc1NS(=O)(=O)c1ccc2ccccc2c1,.,.,.,.,.,.
CCC[C@H]1[C@@H](OC(=O)NCc2ccc(Cl)cc2)CC[C@@]23CCCN2C(=O)CCC[C@@H]13,/,/,.,.,.,/
CNC(=O)c1c(C)[nH]c(=S)c(C#N)c1-c1ccco1,.,.,.,34,.,.
CC(C)OC(=O)C(C(=O)C(F)(F)F)c1cc(NS(=O)(=O)c2ccc3ccccc3c2)c2ccccc2c1O (centres undefined),.,/,/,/,/,51
Oc1ccc(C2Nc3cccc4cccc(c34)N2)c(O)c1,42,.,.,.,20,.
COc1ccc(/C=C/S(=O)(=O)NCCc2ccccc2)c(CNC(=O)OC(C)(C)C)c1,/,/,.,.,.,/
Cc1ccc(C(=O)NC2CCCCN(Cc3cccc(F)c3)C2=O)cc1 (centres undefined),/,/,.,.,.,/
O=C(/C=C/c1ccccc1)NC(NC(=S)Nc1ccc(Cl)cc1)C(Cl)(Cl)Cl (centres undefined),.,25.6,.,.,.,.
CN(C)c1ccnc(Nc2ccccc2)c1C#N,/,.,.,.,.,.
CCOC(=O)[C@@]12CCC3=C1N(CCC3)C(=O)[C@H](CC(=O)NCCC(C)C)C2,/,/,.,.,.,/
C=CCOC(=O)N1CCN(C(=O)c2ccc3nc(C)n(C4CCCC4)c3c2)CC1,/,/,.,.,.,/
Cc1ccccc1NC(=O)c1c(C)[nH]c(=S)c(C#N)c1-c1ccco1,.,.,.,24,.,.
O=C1OC(c2ccccc2)Sc2ccccc21 (centres undefined),.,.,.,.,.,48
Cc1cc(C)cc(OC(C)CCN2CCC(C(O)(c3ccccc3)c3ccccc3)CC2)c1 (centres undefined),/,/,.,.,.,/
COCCCOc1cc(NCc2ccccc2)c2ncn(C(C)C)c2c1,.,.,.,.,.,.
COc1cc(C(c2c(C(=O)O)[nH]c3ccccc23)c2c(C(=O)O)[nH]c3ccccc23)ccc1OCc1ccccc1,.,.,50,.,.,.
CCC(=O)Nc1sc(Cc2ccccc2)c(C)c1C(N)=O,.,.,.,.,.,.
Cc1ccc(CCNc2ccc3ccccc3c2)cn1,.,.,.,23,.,.
COC(=O)[C@]12C[C@H](CC(=O)N3CCCCC3)C(=O)N(Cc3ccc4c(c3)OCO4)C1=C[C@H](C(C)C)O[C@@H]2C1CC1,/,/,.,.,.,/

# High-throughput results (PubChem)
